ChEMBL document CHEMBL1123779, “Modifications of primaquine as antimalarials. 4. 5-Alkoxy derivatives of primaquine” (J Med Chem, 1987)

Key:
Mus musculus [1] = experiment: Suppressive blood schizonticidal antimalarial activity evaluated in the trophozoite-induced Plasmodium berghei infection in mice (Mus musculus) at a dose 5 mg/kg; format: functional; set-up: unit not given beside the values
Procedure, shortened: (§1)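 Run at the Rane Laboratory in mice infected with blood-induced P. berghei, five animals per group. Activity is the increase in mean survival time over untreated infected controls. A compound counts as active when treated-group MST is more than twice the control MST. Cures are mice surviving at 60 days postinfection.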

Mus musculus [2] = experiment: Suppressive blood schizonticidal antimalarial activity evaluated in the trophozoite-induced Plasmodium berghei infection in mice (Mus musculus) at a dose 10 mg/kg given as no. of cures; format: functional
Procedure, shortened: (§2)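 Run at the Rane Laboratory with blood-induced P. berghei infections in mice, five animals per group. A cure is a mouse surviving to 60 days postinfection. Deaths before day 6 are recorded separately as toxic deaths. Activity is scored from the increase in mean survival time over untreated controls, and counts as active when treated MST is more than twice control MST.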

Plasmodium cynomolgi [3] = experiment: Cures in Plasmodium cynomolgi infected Rhesus monkeys (Macaca mulatta) on 1 mg/kg/day after 7 days; cured 2 of 2; format: functional
Plasmodium berghei [4] = experiment: Blood schizonticidal activity in trophozoite-induced Plasmodium berghei infected mice (Mus musculus) at 40 mg/kg; numbers cured; format: functional; procedure, shortened: as §2
Plasmodium cynomolgi [5] = experiment: Cures in Plasmodium cynomolgi infected Rhesus monkeys (Macaca mulatta) on 10.0 mg/kg/day after 7 days; cured 1 of 1; format: functional
Mus musculus [6] = experiment: Suppressive blood schizonticidal antimalarial activity evaluated in the trophozoite-induced Plasmodium berghei infection in mice (Mus musculus) at a dose 20 mg/kg given as no. of cures; format: functional; procedure, shortened: as §2
Mus musculus [7] = experiment: Suppressive blood schizonticidal antimalarial activity evaluated in the trophozoite-induced Plasmodium berghei infection in mice (Mus musculus) at a dose 80 mg/kg given as no. of cures; format: functional; procedure, shortened: as §2
Plasmodium cynomolgi [8] = experiment: Cures in Plasmodium cynomolgi infected Rhesus monkeys (Macaca mulatta) on 0.316 mg/kg/day after 7 days; cured 0 of 1; format: functional
Plasmodium berghei [9] = experiment: Suppressive blood schizonticidal antimalarial activity evaluated in the trophozoite-induced Plasmodium berghei infection in mice (Mus musculus) at a dose 640 mg/kg given as number of toxic deaths; format: toxicity, organism-based; set-up: dose 640 mg/kg; settings: in vivo
Procedure, shortened: (§3)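 Rane Laboratory mouse test with blood-induced P. berghei infection, five mice per group. Toxic deaths are deaths occurring before the 6th day postinfection.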

Plasmodium cynomolgi [10] = experiment: Cures in Plasmodium cynomolgi infected Rhesus monkeys (Macaca mulatta) on 0.1 mg/kg/day after 7 days; cured 0 of 1; format: functional
Mus musculus [11] = experiment: Suppressive blood schizonticidal antimalarial activity evaluated in the trophozoite-induced Plasmodium berghei infection in mice (Mus musculus) at a dose 320 mg/kg given as no. of toxic deaths; format: functional; procedure, shortened: as §3
Mus musculus [12] = experiment: Suppressive blood schizonticidal antimalarial activity evaluated in the trophozoite-induced Plasmodium berghei infection in mice (Mus musculus) at a dose 2.5 mg/kg; format: functional; procedure, shortened: as §1
Mus musculus [13] = experiment: Suppressive blood schizonticidal antimalarial activity evaluated in the trophozoite-induced Plasmodium berghei infection in mice (Mus musculus) at a dose 10 mg/kg; format: functional; procedure, shortened: as §1
Plasmodium cynomolgi [14] = experiment: Cures in Plasmodium cynomolgi infected Rhesus monkeys (Macaca mulatta) on 1 mg/kg/day after 7 days; cured 1 of 1; format: functional
Mus musculus [15] = experiment: Suppressive blood schizonticidal antimalarial activity evaluated in the trophozoite-induced Plasmodium berghei infection in mice (Mus musculus) at a dose 160 mg/kg given as no. of toxic deaths; format: functional; procedure, shortened: as §3
Mus musculus [16] = experiment: Suppressive blood schizonticidal antimalarial activity evaluated in the trophozoite-induced Plasmodium berghei infection in mice (Mus musculus) at a dose 80 mg/kg; format: functional; set-up: unit not given beside the values; procedure, shortened: as §1
Mus musculus [17] = experiment: Suppressive blood schizonticidal antimalarial activity evaluated in the trophozoite-induced Plasmodium berghei infection in mice (Mus musculus) at a dose 320 mg/kg; format: functional; procedure, shortened: as §1
Plasmodium cynomolgi [18] = experiment: Cures in Plasmodium cynomolgi infected Rhesus monkeys (Macaca mulatta) on 0.1 mg/kg/day after 7 days (x7); cured 0 of 2; format: functional
Mus musculus [19] = experiment: Suppressive blood schizonticidal antimalarial activity evaluated in the trophozoite-induced Plasmodium berghei infection in mice (Mus musculus) at a dose 40 mg/kg; format: functional; set-up: unit not given beside the values; procedure, shortened: as §1
Plasmodium berghei [20] = experiment: Blood schizonticidal antimalarial activity in the trophozoite-induced Plasmodium berghei infection in mice (Mus musculus) at 20 mg/kg; format: functional; set-up: unit not given beside the values; procedure, shortened: as §1
Mus musculus [21] = experiment: Suppressive blood schizonticidal antimalarial activity evaluated in the trophozoite-induced Plasmodium berghei infection in mice (Mus musculus) at a dose 160 mg/kg; format: functional; procedure, shortened: as §1
Mus musculus [22] = experiment: Suppressive blood schizonticidal antimalarial activity evaluated in the trophozoite-induced Plasmodium berghei infection in mice (Mus musculus) at a dose 640 mg/kg given as no. of cures; format: functional; procedure, shortened: as §2
Plasmodium cynomolgi [23] = experiment: Cures in Plasmodium cynomolgi infected Rhesus monkeys (Macaca mulatta) on 1 mg/kg/day after 7 days; cured 0 of 1; format: functional
Mus musculus [24] = experiment: Suppressive blood schizonticidal antimalarial activity evaluated in the trophozoite-induced Plasmodium berghei infection in mice (Mus musculus) at a dose 80 mg/kg given as no. of toxic deaths; format: functional; procedure, shortened: as §3
Plasmodium cynomolgi [25] = experiment: Cures in Plasmodium cynomolgi infected Rhesus monkeys (Macaca mulatta) on 0.316 mg/kg/day after 7 days; cures 2 of 2; format: functional
Mus musculus [26] = experiment: Suppressive blood schizonticidal antimalarial activity evaluated in the trophozoite-induced Plasmodium berghei infection in mice (Mus musculus) at a dose 5 mg/kg given as no. of cures; format: functional; procedure, shortened: as §2
Plasmodium cynomolgi [27] = experiment: Cures in Plasmodium cynomolgi infected Rhesus monkeys (Macaca mulatta) on 0.316 mg/kg/day after 7 days; cured 0 of 2; format: functional
Plasmodium cynomolgi [28] = experiment: Radical curative antimalarial activity against Plasmodium cynomolgi in Rhesus monkeys (Macaca mulatta) at 1 mg/kg/day over 7 days; cured 1 of 2; format: functional
Mus musculus [29] = experiment: Suppressive blood schizonticidal antimalarial activity evaluated in the trophozoite-induced Plasmodium berghei infection in mice (Mus musculus) at a dose 160 mg/kg given as no. of cures; format: functional; procedure, shortened: as §2
Mus musculus [30] = experiment: Suppressive blood schizonticidal antimalarial activity evaluated in the trophozoite-induced Plasmodium berghei infection in mice (Mus musculus) at a dose 320 mg/kg given as number of cures; format: functional; procedure, shortened: as §2
Plasmodium cynomolgi [31] = experiment: Cures in Plasmodium cynomolgi infected Rhesus monkeys (Macaca mulatta) on 10.0 mg/kg/day after 7 days; format: functional, organism-based

Structure (SMILES)	Cures (Plasmodium berghei [4])	Cures (Mus musculus [6])	Cures (Mus musculus [7])	Cures/no. of animals (Plasmodium cynomolgi [8])	Toxic deaths (Plasmodium berghei [9])	Toxic deaths (Mus musculus [11])	Delta MST (Mus musculus [12])	Delta MST (Mus musculus [13])	Cures/no. of animals (Plasmodium cynomolgi [14])	Toxic deaths (Mus musculus [15])	Delta MST (Mus musculus [16])	Cures/no. of animals (Plasmodium cynomolgi [18])	Delta MST (Mus musculus [19])	Delta MST (Plasmodium berghei [20])	Cures (Mus musculus [22])	also measured
COc1cc(NC(C)CCCN)c2nccc(C)c2c1OCC1CCCCC1 (stereo not given)	3	4	1	0	5	4	9.2	–	–	–	–	–	–	–	–	Delta MST (Mus musculus [1]): 7.8; Cures (Mus musculus [2]): 1; Cures/no. of animals (Plasmodium cynomolgi [3]): 2; Cures/no. of animals (Plasmodium cynomolgi [5]): 1; Cures/no. of animals (Plasmodium cynomolgi [10]): 0
CCCCC(C)Oc1c(OC)cc(NC(C)CCCN)c2ncc(C)cc12 (stereo not given)	3	2	1	–	5	5	–	6.1	1	5	–	–	–	–	–	–
CCCCCCCCOc1c(OC)cc(NC(C)CCCN)c2ncccc12 (stereo not given)	–	–	–	0	1	–	–	–	–	–	8.1	0	6.7	2.9	–	Cures/no. of animals (Plasmodium cynomolgi [3]): 2; Delta MST (Mus musculus [17]): 6.3; Delta MST (Mus musculus [21]): 12.1
CCCCCCCCCCOc1c(OC)cc(NC(C)CCCN)c2ncccc12 (stereo not given)	–	–	–	–	–	–	–	–	–	–	2.9	–	0.1	0.1	2	Delta MST (Mus musculus [17]): 9.3; Cures/no. of animals (Plasmodium cynomolgi [5]): 1; Cures/no. of animals (Plasmodium cynomolgi [23]): 0; Delta MST (Mus musculus [21]): 5.7
CCCCOc1c(OC)cc(NC(C)CCCN)c2nccc(C)c12 (stereo not given)	3	5	–	–	5	5	–	11	1	5	–	0	–	–	–	Toxic deaths (Mus musculus [24]): 4; Cures/no. of animals (Plasmodium cynomolgi [25]): 2
COc1cc(NC(C)CCCN)c2nccc(C)c2c1OCCCCOc1ccccc1 (stereo not given)	5	5	–	–	5	5	8	10.2	–	5	–	0	–	–	–	Cures (Mus musculus [26]): 1; Toxic deaths (Mus musculus [24]): 5
COc1cc(NC(C)CCCN)c2ncccc2c1 (stereo not given) [PRIMAQUINE]	–	–	–	–	5	5	–	–	–	2	9.4	0	5	4	–	Cures/no. of animals (Plasmodium cynomolgi [27]): 0; Cures/no. of animals (Plasmodium cynomolgi [28]): 1
CCCCCCCCCCCCOc1c(OC)cc(NC(C)CCCN)c2nccc(C)c12 (stereo not given)	–	–	–	–	–	–	–	2	–	–	7.6	–	6.4	3.2	5	Cures (Mus musculus [29]): 4; Cures/no. of animals (Plasmodium cynomolgi [23]): 0; Cures/no. of animals (Plasmodium cynomolgi [10]): 0; Cures (Mus musculus [30]): 5
CCCCCCCCCOc1c(OC)cc(NC(C)CCCN)c2nccc(C)c12 (stereo not given)	5	3	5	–	–	–	7.9	–	1	–	–	0	–	–	4	Delta MST (Mus musculus [1]): 9.7; Cures (Mus musculus [2]): 2; Cures (Mus musculus [29]): 4; Cures/no. of animals (Plasmodium cynomolgi [27]): 0; Cures (Mus musculus [30]): 4; Cures/no. of animals (Plasmodium cynomolgi [31]): Toxic
COc1cc(NC(C)CCCN)c2ncccc2c1OCC(F)(F)F (stereo not given)	–	–	–	0	–	–	–	–	1	–	–	–	–	–	–	–
